From ChEMBL document CHEMBL1152933, “Synthesis and evaluation of novel 7-azaindazolyl-indolyl-maleimide derivatives as antitumor agents and protein kinase C inhibitors” (Bioorg Med Chem, 2009)
The source made the active and inactive calls. The calls are words filed in the database; no cut-off is given here.

How the values were obtained:
[1] = Antiproliferative activity against human ECA109 cells after 48 hrs by MTT assay; assay type: functional, cell-based; conditions: ECa-109, 48 h
Procedure, shortened: (§1)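 MTT assay after 48 h incubation with compound. MTT (5.0 mg/mL stock in RPMI-1640) was added and incubated a further 4 h at 37 °C. Formazan was dissolved in DMSO and absorbance read at 570 nm. IC50 is the concentration giving 50% decrease in cell growth, computed from dose-effect analysis. Triplicate wells, three independent experiments, values are means.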

A549 = assay: Antiproliferative activity against human A549 cells after 48 hrs by MTT assay; assay type: functional, cell-based; conditions: A549, 48 h; procedure, shortened: as §1
K562 = assay: Antiproliferative activity against human K562 cells after 48 hrs by MTT assay; assay type: functional, cell-based; conditions: K562, 48 h; procedure, shortened: as §1
KB [2] = assay: Antiproliferative activity against human KB cells after 48 hrs by MTT assay; assay type: functional, cell-based; procedure, shortened: as §1
SMMC-7721 = assay: Antiproliferative activity against human SMMC7721 cells after 48 hrs by MTT assay; assay type: functional, cell-based; conditions: SMMC-7721, 48 h; procedure, shortened: as §1
[3] = Inhibition of PKC by […] assay
Procedure, shortened: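 Recombinant PKC was incubated with reaction mixture containing a fluorescent PepTag PKC-specific peptide substrate at 30 °C for 30 min, then stopped by boiling. Phosphorylated (−1) and nonphosphorylated (+1) peptide were separated on 0.8% agarose in 50 mM Tris-HCl pH 8.0 at 100 V for 15 min and visualized under UV. IC50 values are means of three experiments.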

KB [4] = assay: Antiproliferative activity against human KB cells at 10 uM after 48 hrs by MTT assay; assay type: functional, cell-based
KB [5] = assay: Induction of apoptosis in human KB cells assessed as DNA fragmentation at 10 uM after 48 hrs by agarose gel electrophoresis; assay type: functional, cell-based
Procedure, shortened: (§2)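 KB cells were treated 48 h with 10 or 20 µM, then lysed in EDTA/Tris pH 8.0/SDS/proteinase K buffer at 37 °C for 12 h, followed by RNase 1 h at 37 °C. DNA was phenol/chloroform extracted and ethanol precipitated, then run on 1.5% agarose gel with ethidium bromide and photographed for laddering.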

KB [6] = assay: Induction of apoptosis in human KB cells assessed as DNA fragmentation at 20 uM after 48 hrs by agarose gel electrophoresis; assay type: functional, cell-based; procedure, shortened: as §2
KB [7] = assay: Induction of apoptosis in human KB cells assessed as increase in caspase 3/7 activity at 10 uM after 48 hrs; assay type: functional, cell-based
Procedure, shortened: (§3)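 KB cells were cultured 48 h with 10 or 20 µM, then caspase-3/7 activity was measured with a Caspase-Glo 3/7 kit per the kit protocol and compared with control cells.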

KB [8] = assay: Induction of apoptosis in human KB cells assessed as increase in caspase 3/7 activity at 20 uM after 48 hrs; assay type: functional, cell-based; procedure, shortened: as §3
KB [9] = assay: Induction of apoptosis in human KB cells assessed as increase in JNK expression at 20 uM after 48 hrs by Western blotting; assay type: functional, cell-based
Procedure, shortened: (§4)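 KB cells were treated 48 h with 10 or 20 µM, then lysed in NaCl/Tris pH 8.0/EGTA/EDTA/NaF/β-glycerophosphate/Triton/NP-40/PMSF buffer. Protein was quantified by BCA. Equal protein was run on 10–12% Tris-glycine gels and blotted. Blots were probed for JNK, Bax, Bcl-2, procaspase-9, procaspase-3 and tubulin, with HRP secondary and ECL detection. Bax/Bcl-2 ratio was derived from the blots.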

KB [10] = assay: Induction of apoptosis in human KB cells assessed as decrease in BCL-2 expression at 20 uM after 48 hrs by Western blotting; assay type: functional, cell-based; procedure, shortened: as §4
KB [11] = assay: Induction of apoptosis in human KB cells assessed as decrease in procaspase-9 expression at 20 uM after 48 hrs by Western blotting; assay type: functional, cell-based; procedure, shortened: as §4
KB [12] = assay: Induction of apoptosis in human KB cells assessed as decrease in procaspase-3 expression at 20 uM after 48 hrs by Western blotting; assay type: functional, cell-based; procedure, shortened: as §4
KB [13] = assay: Induction of apoptosis in human KB cells assessed as increase in Bax/Bcl-2 ratio at 20 uM after 48 hrs by Western blotting; assay type: functional, cell-based; procedure, shortened: as §4
KB [14] = assay: Antiproliferative activity against human KB cells at 20 uM after 48 hrs by light microscopy

| SMILES | IC50 [1] [µM] | IC50 (A549) [µM] | IC50 (K562) [µM] | IC50 (KB [2]) [µM] | IC50 (SMMC-7721) [µM] | IC50 [3] [µM] | Activity (KB [4]) | Activity (KB [5]) | Activity (KB [6]) | Activity (KB [7]) | Activity (KB [8]) | Activity (KB [9]) | Activity (KB [10]) | Activity (KB [11]) | Activity (KB [12]) | Activity (KB [13]) | Activity (KB [14]) |
| --- | --- | --- | --- | --- | --- | --- | --- | --- | --- | --- | --- | --- | --- | --- | --- | --- | --- |
| Cn1cc(C2=C(c3nn(CCCn4cncn4)c4ncccc34)C(=O)N(c3ccccc3)C2=O)c2ccccc21 | > 100 | > 100 | > 100 | > 100 | > 100 | > 10 | – | – | – | – | – | – | – | – | – | – | – |
| Cn1cc(C2=C(c3nn(CCCn4ccnc4)c4ncccc34)C(=O)NC2=O)c2ccccc21 | > 100 | > 100 | 13.8 | > 100 | > 100 | 0.9 | – | – | – | – | – | – | – | – | – | – | – |
| Cn1cc(C2=C(c3n[nH]c4ncccc34)C(=O)N(c3cccc4ccccc34)C2=O)c2ccccc21 | > 100 | > 100 | > 100 | > 100 | > 100 | > 10 | – | – | – | – | – | – | – | – | – | – | – |
| Cn1cc(C2=C(c3nn(CCCN4CCOCC4)c4ncccc34)C(=O)NC2=O)c2ccccc21 | > 100 | > 100 | > 100 | > 100 | > 100 | 5.95 | – | – | – | – | – | – | – | – | – | – | – |
| Cn1cc(C2=C(c3nn(CCCO)c4ncccc34)C(=O)NC2=O)c2ccccc21 | > 100 | > 100 | 85.8 | > 100 | > 100 | 3.15 | – | – | – | – | – | – | – | – | – | – | – |
| Cn1cc(C2=C(c3nn(CCCCn4ccnc4)c4ncccc34)C(=O)NC2=O)c2ccccc21 | 23.5 | 2.38 | 31.8 | > 100 | 29.2 | 0.86 | – | – | – | – | – | – | – | – | – | – | – |
| Cn1cc(C2=C(c3nn(CCCN4CCCCC4)c4ncccc34)C(=O)N(c3cccc4ccccc34)C2=O)c2ccccc21 | 1.83 | 2.82 | 3.18 | 13.4 | 0.22 | > 10 | – | – | – | – | – | – | – | – | – | – | – |
| Cn1cc(C2=C(c3nn(CCCn4cccc4)c4ncccc34)C(=O)NC2=O)c2ccccc21 | > 100 | > 100 | 21.6 | > 100 | > 100 | 1.1 | – | – | – | – | – | – | – | – | – | – | – |
| CN(C)CCCn1nc(C2=C(c3cn(C)c4ccccc34)C(=O)N(c3ccccc3)C2=O)c2cccnc21 | 5.84 | 13 | 1.7 | 14.1 | 31.2 | > 10 | – | – | – | – | – | – | – | – | – | – | – |
| Cn1cc(C2=C(c3nn(CCCn4ccnc4)c4ncccc34)C(=O)N(c3ccccc3)C2=O)c2ccccc21 | 1.44 | 1.56 | 5.51 | 6.8 | 34.8 | > 10 | – | – | – | – | – | – | – | – | – | – | – |
| Cn1cc(C2=C(c3nn(CCCCn4ccnc4)c4ncccc34)C(=O)N(c3ccccc3)C2=O)c2ccccc21 | 7.54 | 21.7 | 5.03 | 47.3 | 1.76 | > 10 | – | – | – | – | – | – | – | – | – | – | – |
| Cn1cc(C2=C(c3n[nH]c4ncccc34)C(=O)N(c3ccccc3)C2=O)c2ccccc21 | > 100 | > 100 | 3.26 | > 100 | > 100 | > 10 | – | – | – | – | – | – | – | – | – | – | – |
| Cn1cc(C2=C(c3nn(CCCN4CCCCC4)c4ncccc34)C(=O)N(c3ccccc3)C2=O)c2ccccc21 | 12.3 | 20.6 | 3.79 | 5.6 | 3.05 | > 10 | Active | Active | Active | Active | Active | Active | Active | Active | Active | Active | Active |
| CN(C)CCCn1nc(C2=C(c3cn(C)c4ccccc34)C(=O)NC2=O)c2cccnc21 | > 100 | > 100 | 50.4 | > 100 | > 100 | 0.72 | – | – | – | – | – | – | – | – | – | – | – |
| Cn1cc(C2=C(c3nn(CCCN4CCCCC4)c4ncccc34)C(=O)N(c3ccccn3)C2=O)c2ccccc21 | 7.3 | > 100 | > 100 | > 100 | > 100 | > 10 | – | – | – | – | – | – | – | – | – | – | – |
| Cn1cc(C2=C(c3nn(CCCn4cccc4)c4ncccc34)C(=O)N(c3ccccc3)C2=O)c2ccccc21 | > 100 | > 100 | 36.6 | > 100 | > 100 | > 10 | – | – | – | – | – | – | – | – | – | – | – |
| Cn1cc(C2=C(c3n[nH]c4ncccc34)C(=O)NC2=O)c2ccccc21 | 46.1 | > 100 | > 100 | 62 | > 100 | > 10 | – | – | – | – | – | – | – | – | – | – | – |
| Cn1cc(C2=C(c3nn(CCCN4CCCCC4)c4ncccc34)C(=O)NC2=O)c2ccccc21 | 42.3 | > 100 | 5.96 | 98 | 7.67 | 0.65 | – | – | – | – | – | – | – | – | – | – | – |
| Cn1cc(C2=C(c3nn(CCn4ccnc4)c4ncccc34)C(=O)NC2=O)c2ccccc21 | > 100 | > 100 | > 100 | > 100 | > 100 | 9.1 | – | – | – | – | – | – | – | – | – | – | – |
| COc1ccc(N2C(=O)C(c3cn(C)c4ccccc34)=C(c3nn(CCCN4CCCCC4)c4ncccc34)C2=O)cc1 | 3.34 | 30.3 | > 100 | 44 | 1.74 | > 10 | – | – | – | – | – | – | – | – | – | – | – |
| Cn1cc(C2=C(c3nn(CCCn4cncn4)c4ncccc34)C(=O)NC2=O)c2ccccc21 | > 100 | > 100 | > 100 | > 100 | > 100 | 2.2 | – | – | – | – | – | – | – | – | – | – | – |
| Cn1cc(C2=C(c3nn(CCCN4CCCCC4)c4ncccc34)C(=O)N(c3ccc(Cl)cc3)C2=O)c2ccccc21 | > 100 | 28.7 | 1.8 | > 100 | > 100 | > 10 | – | – | – | – | – | – | – | – | – | – | – |
| CN1CCN(CCCn2nc(C3=C(c4cn(C)c5ccccc45)C(=O)NC3=O)c3cccnc32)CC1 | > 100 | > 100 | 46.7 | > 100 | > 100 | 1.86 | – | – | – | – | – | – | – | – | – | – | – |
| O=C1NC(=O)C(c2c[nH]c3ccccc23)=C1c1c[nH]c2ccccc12 [RO-316233] | 83.5 | 56.6 | 17.5 | 53.8 | > 100 | 0.35 | – | – | – | – | – | – | – | – | – | – | – |
| Cn1cc(C2=C(c3nn(CCn4ccnc4)c4ncccc34)C(=O)N(c3ccccc3)C2=O)c2ccccc21 | 8.77 | 43.1 | 26.4 | > 100 | > 100 | > 10 | – | – | – | – | – | – | – | – | – | – | – |
